Laboratory results from ChEMBL document CHEMBL2040803, “Synthesis and anticonvulsant activity of ethyl 1-(2-arylhydrazinecarboxamido)-2,2-dimethylcyclopropanecarboxylate derivatives” (Eur J Med Chem, 2012).
The source made the active and inactive calls.

Organism: Mus musculus
Assay: Protective index, ratio of TD50 for neurotoxicity in Kunming mouse to ED50 for protection against MES-induced seizures in Kunming mouse
Format: functional
Conditions: not given

SMILES | Ratio TD50/ED50
CCOC(=O)C1(NC(=O)NNC(=O)c2ccc(C(F)(F)F)cc2)CC1(C)C (configuration not stated) | 33.9
CCOC(=O)C1(NC(=O)NN2C(=O)c3ccccc3C2=O)CC1(C)C (configuration not stated) | 14.9
CCOC(=O)C1(NC(=O)NNC(=O)c2ccc(Cl)cc2)CC1(C)C (configuration not stated) | 19

Test system: Mus musculus
Assay: Neurotoxicity in Kunming mouse at 300 mg/kg, ip after 0.5 hr by rotorod test
Format: toxicity, organism-based
Set-up: dose 300 mg/kg, route intraperitoneal
Conditions: in vivo
In short: (§1)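 Trained male Kunming mice were given ip doses of 30, 100 or 300 mg/kg, one to four per dose. They were placed on a 1 in. knurled rod rotating at 6 rpm, and examined at 0.5 h and 4.0 h. Neurotoxicity was inability to keep balance for at least 1 min in each of four trials. The value is the minimal dose giving toxicity in half or more of the mice.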

SMILES | Activity
CCOC(=O)C1(NC(=O)NNC(=O)c2ccc(C(F)(F)F)cc2)CC1(C)C (configuration not stated) | Non-toxic
CCOC(=O)C1(NC(=O)NNC(=O)c2ccc(OC)cc2)CC1(C)C (configuration not stated) | Non-toxic
CCOC(=O)C1(NC(=O)NN2C(=O)c3ccccc3C2=O)CC1(C)C (configuration not stated) | Non-toxic
CCOC(=O)C1(NC(=O)NNC(=O)c2ccc(OC)c(OC)c2)CC1(C)C (configuration not stated) | Non-toxic
CCOC(=O)C1(NC(=O)NNC(=O)c2ccc(CC)cc2)CC1(C)C (configuration not stated) | Non-toxic
CCOC(=O)C1(NC(=O)NNC(=O)c2ccc(C(C)(C)C)cc2)CC1(C)C (configuration not stated) | Non-toxic
CCOC(=O)C1(NC(=O)NNC(=O)c2ccc(Cl)cc2)CC1(C)C (configuration not stated) | Non-toxic

Test system: Mus musculus
Assay: Anticonvulsant activity in Kunming mouse assessed as protection against maximal electroshock-induced seizures at 30 mg/kg, ip measured after 0.5 hr
Format: functional, organism-based
Set-up: dose 30 mg/kg
Conditions: not given
In short: (§2)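 Male Kunming mice (20 ± 2.0 g) were dosed ip at 30, 100 and 300 mg/kg as a suspension in 0.5% methylcellulose, one to four mice per dose. A 60-Hz, 50-mA current was applied through corneal electrodes for 0.25 s at 0.5 h and 4.0 h after dosing. Absence of hindlimb tonic extension counted as protection. The value is the minimal dose protecting half or more of the mice.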

SMILES | Activity
CCOC(=O)C1(NC(=O)NNC(=O)c2ccc(C(F)(F)F)cc2)CC1(C)C (configuration not stated) | Active
CCOC(=O)C1(NC(=O)NN2C(=O)c3ccccc3C2=O)CC1(C)C (configuration not stated) | Active
CCOC(=O)C1(NC(=O)NNC(=O)c2ccc(Cl)cc2)CC1(C)C (configuration not stated) | Active

Test system: Mus musculus
Assay: Anticonvulsant activity in Kunming mouse assessed as protection against maximal electroshock-induced seizures at 100 mg/kg, ip measured after 0.5 hr
Format: functional, organism-based
Set-up: dose 100 mg/kg
Conditions: not given
In short: as §2

SMILES | Activity
CCOC(=O)C1(NC(=O)NNC(=O)c2ccc(C(C)(C)C)cc2)CC1(C)C (configuration not stated) | Active

Test system: not listed separately
Assay: Neurotoxicity in ip dosed Kunming mouse measured 30 mins post compound administration by rotorod test
Format: toxicity, organism-based
Conditions: in vivo

SMILES | TD50 at 0.5 h [mg/kg]
CCOC(=O)C1(NC(=O)NNC(=O)c2ccc(C(F)(F)F)cc2)CC1(C)C (configuration not stated) | 332
CCOC(=O)C1(NC(=O)NN2C(=O)c3ccccc3C2=O)CC1(C)C (configuration not stated) | 352
CCOC(=O)C1(NC(=O)NNC(=O)c2ccc(Cl)cc2)CC1(C)C (configuration not stated) | 382

Test system: Mus musculus
Assay: Anticonvulsant activity in Kunming mouse assessed as protection against maximal electroshock-induced seizures at 100 mg/kg, ip measured after 4 hrs
Format: functional, organism-based
Set-up: dose 100 mg/kg
Conditions: not given
In short: as §2

SMILES | Activity
CCOC(=O)C1(NC(=O)NN2C(=O)c3ccccc3C2=O)CC1(C)C (configuration not stated) | Active

Test system: Mus musculus
Assay: Protective index, ratio of TD50 for neurotoxicity in Kunming mouse to ED50 for protection against subcutaneous pentylenetetrazol-induced clonic seizures in Kunming mouse
Format: functional
Conditions: not given

SMILES | Ratio TD50/ED50
CCOC(=O)C1(NC(=O)NNC(=O)c2ccc(C(F)(F)F)cc2)CC1(C)C (configuration not stated) | 5.9
CCOC(=O)C1(NC(=O)NN2C(=O)c3ccccc3C2=O)CC1(C)C (configuration not stated) | 1.7
CCOC(=O)C1(NC(=O)NNC(=O)c2ccc(Cl)cc2)CC1(C)C (configuration not stated) | 1.1

Test system: Mus musculus
Assay: Anticonvulsant activity in Kunming mouse assessed as protection against subcutaneous pentylenetetrazol-induced clonic seizures at 300 mg/kg, ip measured after 4 hrs
Format: functional, organism-based
Set-up: dose 300 mg/kg
Conditions: not given
In short: (§3)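 Male Kunming mice (20 ± 2.0 g) received ip doses of 30, 100 or 300 mg/kg as a suspension in 0.5% methylcellulose, one to four mice per dose. Pentylenetetrazole in 0.9% saline was injected subcutaneously. Protection meant failure to show even a threshold seizure (a single clonic spasm lasting at least 5 s), read at 0.5 h and 4.0 h. Activity was scored as the minimal dose protecting half or more of the mice.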

SMILES | Activity
CCOC(=O)C1(NC(=O)NNC(=O)c2ccc(OC)cc2)CC1(C)C (configuration not stated) | inactive
CCOC(=O)C1(NC(=O)NN2C(=O)c3ccccc3C2=O)CC1(C)C (configuration not stated) | Active
CCOC(=O)C1(NC(=O)NNC(=O)c2ccc(OC)c(OC)c2)CC1(C)C (configuration not stated) | inactive
CCOC(=O)C1(NC(=O)NNC(=O)c2ccc(CC)cc2)CC1(C)C (configuration not stated) | inactive
CCOC(=O)C1(NC(=O)NNC(=O)c2ccc(C(C)(C)C)cc2)CC1(C)C (configuration not stated) | inactive
CCOC(=O)C1(NC(=O)NNC(=O)c2ccc(Cl)cc2)CC1(C)C (configuration not stated) | Active

Test system: Mus musculus
Assay: Anticonvulsant activity in ip dosed Kunming mouse assessed as protection against subcutaneous pentylenetetrazol-induced clonic seizures
Format: functional
Conditions: not given

SMILES | ED50 [mg/kg]
CCOC(=O)C1(NC(=O)NNC(=O)c2ccc(C(F)(F)F)cc2)CC1(C)C (configuration not stated) | 58.4
CCOC(=O)C1(NC(=O)NN2C(=O)c3ccccc3C2=O)CC1(C)C (configuration not stated) | 213
CCOC(=O)C1(NC(=O)NNC(=O)c2ccc(Cl)cc2)CC1(C)C (configuration not stated) | 335

Test system: Mus musculus
Assay: Anticonvulsant activity in Kunming mouse assessed as protection against maximal electroshock-induced seizures at 300 mg/kg, ip measured after 0.5 hr
Format: functional, organism-based
Set-up: dose 300 mg/kg
Conditions: not given
In short: as §2

SMILES | Activity
CCOC(=O)C1(NC(=O)NNC(=O)c2ccc(OC)cc2)CC1(C)C (configuration not stated) | Active
CCOC(=O)C1(NC(=O)NNC(=O)c2ccc(OC)c(OC)c2)CC1(C)C (configuration not stated) | Active
CCOC(=O)C1(NC(=O)NNC(=O)c2ccc(CC)cc2)CC1(C)C (configuration not stated) | Active

Test system: Mus musculus
Assay: Anticonvulsant activity in ip dosed Kunming mouse assessed as protection against maximal electroshock-induced seizures
Format: functional
Conditions: not given

SMILES | ED50 [mg/kg]
CCOC(=O)C1(NC(=O)NNC(=O)c2ccc(C(F)(F)F)cc2)CC1(C)C (configuration not stated) | 9.8
CCOC(=O)C1(NC(=O)NN2C(=O)c3ccccc3C2=O)CC1(C)C (configuration not stated) | 23.6
CCOC(=O)C1(NC(=O)NNC(=O)c2ccc(Cl)cc2)CC1(C)C (configuration not stated) | 20.1

Test system: Mus musculus
Assay: Neurotoxicity in Kunming mouse at 300 mg/kg, ip after 4 hrs by rotorod test
Format: toxicity, organism-based
Set-up: dose 300 mg/kg, route intraperitoneal
Conditions: in vivo
In short: as §1

SMILES | Activity
CCOC(=O)C1(NC(=O)NNC(=O)c2ccc(C(F)(F)F)cc2)CC1(C)C (configuration not stated) | Non-toxic
CCOC(=O)C1(NC(=O)NNC(=O)c2ccc(OC)cc2)CC1(C)C (configuration not stated) | Non-toxic
CCOC(=O)C1(NC(=O)NN2C(=O)c3ccccc3C2=O)CC1(C)C (configuration not stated) | Non-toxic
CCOC(=O)C1(NC(=O)NNC(=O)c2ccc(OC)c(OC)c2)CC1(C)C (configuration not stated) | Toxic
CCOC(=O)C1(NC(=O)NNC(=O)c2ccc(CC)cc2)CC1(C)C (configuration not stated) | Non-toxic
CCOC(=O)C1(NC(=O)NNC(=O)c2ccc(C(C)(C)C)cc2)CC1(C)C (configuration not stated) | Toxic
CCOC(=O)C1(NC(=O)NNC(=O)c2ccc(Cl)cc2)CC1(C)C (configuration not stated) | Toxic

Test system: Mus musculus
Assay: Anticonvulsant activity in Kunming mouse assessed as protection against maximal electroshock-induced seizures at 300 mg/kg, ip measured after 4 hrs
Format: functional, organism-based
Set-up: dose 300 mg/kg
Conditions: not given
In short: as §2

SMILES | Activity
CCOC(=O)C1(NC(=O)NNC(=O)c2ccc(OC)cc2)CC1(C)C (configuration not stated) | Active
CCOC(=O)C1(NC(=O)NNC(=O)c2ccc(OC)c(OC)c2)CC1(C)C (configuration not stated) | Active
CCOC(=O)C1(NC(=O)NNC(=O)c2ccc(CC)cc2)CC1(C)C (configuration not stated) | Active
CCOC(=O)C1(NC(=O)NNC(=O)c2ccc(C(C)(C)C)cc2)CC1(C)C (configuration not stated) | inactive
CCOC(=O)C1(NC(=O)NNC(=O)c2ccc(Cl)cc2)CC1(C)C (configuration not stated) | Active

Test system: Mus musculus
Assay: Anticonvulsant activity in Kunming mouse assessed as protection against maximal electroshock-induced seizures at 30 mg/kg, ip measured after 4 hrs
Format: functional, organism-based
Set-up: dose 30 mg/kg
Conditions: not given
In short: as §2

SMILES | Activity
CCOC(=O)C1(NC(=O)NNC(=O)c2ccc(C(F)(F)F)cc2)CC1(C)C (configuration not stated) | Active

Test system: Mus musculus
Assay: Anticonvulsant activity in Kunming mouse assessed as protection against subcutaneous pentylenetetrazol-induced clonic seizures at 100 mg/kg, ip measured after 4 hrs
Format: functional, organism-based
Set-up: dose 100 mg/kg
Conditions: not given
In short: as §3

SMILES | Activity
CCOC(=O)C1(NC(=O)NNC(=O)c2ccc(C(F)(F)F)cc2)CC1(C)C (configuration not stated) | Active

Test system: Mus musculus
Assay: Anticonvulsant activity in Kunming mouse assessed as protection against subcutaneous pentylenetetrazol-induced clonic seizures at 300 mg/kg, ip measured after 0.5 hrs
Format: functional, organism-based
Set-up: dose 300 mg/kg
Conditions: not given
In short: as §3

SMILES | Activity
CCOC(=O)C1(NC(=O)NNC(=O)c2ccc(C(F)(F)F)cc2)CC1(C)C (configuration not stated) | Active
CCOC(=O)C1(NC(=O)NNC(=O)c2ccc(OC)c(OC)c2)CC1(C)C (configuration not stated) | inactive
CCOC(=O)C1(NC(=O)NNC(=O)c2ccc(CC)cc2)CC1(C)C (configuration not stated) | Active
CCOC(=O)C1(NC(=O)NNC(=O)c2ccc(C(C)(C)C)cc2)CC1(C)C (configuration not stated) | Active
CCOC(=O)C1(NC(=O)NNC(=O)c2ccc(Cl)cc2)CC1(C)C (configuration not stated) | inactive

Test system: Mus musculus
Assay: Anticonvulsant activity in Kunming mouse assessed as protection against subcutaneous pentylenetetrazol-induced clonic seizures at 100 mg/kg, ip measured after 0.5 hrs
Format: functional, organism-based
Set-up: dose 100 mg/kg
Conditions: not given
In short: as §3

SMILES | Activity
CCOC(=O)C1(NC(=O)NNC(=O)c2ccc(OC)cc2)CC1(C)C (configuration not stated) | Active
CCOC(=O)C1(NC(=O)NN2C(=O)c3ccccc3C2=O)CC1(C)C (configuration not stated) | Active
